High-throughput results: PubChem BioAssay, Broad Institute
F508del corr = F508del CFTR correction, initial screen, CFBE line, single point; 350,000 tested, 0.36% active; activity (quench increase), % at 7.58 µM; CFBE cells, YFP halide quenching; stimulated with forskolin plus potentiator P3; % fluorescence drop versus neutral controls;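 active = mean added fluorescence quench of at least 8% versus neutral control, with both replicates also reaching 8%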;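 also: cells transiently co-express mutant CFTR-F508del with the halide-sensitive YFP; corrector assay measuring rescue of mutant channel to the surface after 24 h compound exposure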
ARNT TACC3 PPI = disruptors of ARNT/TACC3 protein interaction, primary screen, biochemical, AlphaScreen, single concentration. Transforming acidic coiled-coil-containing protein 3 (Homo sapiens), Q9Y6A5. AlphaScreen His-ARNT PAS-B/GST-TACC3 binding, luminescence; TACC3 fragment carries E629A point mutation. inhibition, % at 9.99 µM. 390,000 tested, 0.66% active;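 active = mean inhibition of replicates at least 50% and at least half of replicates each reaching 50%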
PGC1a acetyl inh = inhibitors of PGC1a acetylation signal, primary screen, cell-based, U2OS, AlphaScreen, inhibitor mode; AlphaScreen anti-acetyl-lysine; with virally co-expressed GCN5 acetyltransferase; inhibition, % at 15.6 µM; 350,000 tested, 0.17% active; AID 651687, 2012;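 active = every replicate shows inhibition of at least 40%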
CAL PDZ FP-1 = untagged CAL PDZ binding inhibitors, primary screen, biochemical, fluorescence polarization, HTS | Golgi-associated PDZ and coiled-coil motif-containing protein (Homo sapiens), Q9HD26 | purified CAL PDZ, TMR-peptide fluorescence polarization, 1 h | inhibition, % at 24.9 µM | 300,000 tested, 0.92% active;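 active = mean inhibition of at least 30% with at least half of replicates also reaching 30%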
CAL PDZ FP-2 = CAL PDZ peptide-binding inhibitors, primary screen, biochemical, fluorescence polarization, Cer-tagged CAL PDZ, HTS. Golgi-associated PDZ and coiled-coil motif-containing protein (Homo sapiens), Q9HD26. purified CAL PDZ, TMR-peptide fluorescence polarization, 1 h. inhibition, % at 20 µM. 330,000 tested, 0.02% active. AID 504414, 2011;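 active = highest replicate inhibition of at least 40%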
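Test system: tagged CAL PDZ domain / Buffer or medium: sodium phosphate/NaCl buffer pH 7.4 with TCEP, IgG, Thesit / Reagent: TMR-labelled reporter peptide T*-PRC34 bound in PDZ groove / Compound dosing: single point, 20 µM / Schedule: 1 h incubation at room temperature before polarization reading / Technique: fluorescence polarization (mP) / Benchmarks: unlabelled peptide, DMSO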
miR-122 sensor = miR-122 Renilla sensor signal increase in Huh7, primary screen, miR-122 inhibitor project, cell-based, single point, plate reader. AID 602342, 2012. activation (reporter increase), % at 12.5 µM. Huh7 miR-122 Renilla luciferase sensor, 48 h; neutral wells = 0, positive control = 100. 340,000 tested, 0.3% active;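 active = mean replicate activation score at least 90 and every replicate individually at or above 90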;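 also: higher luciferase means less miR-122 activity so hits act as miR-122 inhibitors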
Each line names hits and unclear results; the compound was inactive in the other large screens. A selection: hits, their analogues and other compounds. The true share with any hit is near 1.7%.

Cc1noc(C)c1S(=O)(=O)N(C)C[C@H]1Oc2ccc(NC(=O)CCC(F)(F)F)cc2CC(=O)N([C@H](C)CO)C[C@H]1C	none (no result: CAL PDZ FP-1, CAL PDZ FP-2)
Oc1c(Cl)cc(Cl)cc1/C=C/c1ccc2cccc(O)c2n1	none (no result: PGC1a acetyl inh, miR-122 sensor)
C[C@H]1CN([C@@H](C)CO)C(=O)c2cc(C#CC3CCCCC3)cnc2O[C@H]1CN(C)C(=O)Nc1ccccc1	none (no result: CAL PDZ FP-1, CAL PDZ FP-2, miR-122 sensor)
COCC(=O)Nc1ccc2c(c1)OC[C@H](C)N(C(=O)c1ccccc1)C[C@H](C)[C@H](OC)CN(C)C2=O	none (no result: CAL PDZ FP-1, CAL PDZ FP-2)
CC(C)C1Cc2c(sc3c2c(=O)n(-c2ccccc2)c2n[nH]c(=S)n32)CO1 (stereo not given)	CAL PDZ FP-1 active (no result: PGC1a acetyl inh, miR-122 sensor)
O=C(Nc1ccc2c(c1)nc1n2CCSC1)c1ccco1	none (no result: F508del corr, CAL PDZ FP-2)
Cc1ccc(N2C(=O)C3C(C2=O)C(C(=O)c2ccc(Cl)cc2)N2CCCC32)cc1 (stereo not given)	CAL PDZ FP-1 42 (no result: F508del corr)
Cc1ccc(C(=O)Oc2ccccc2N2C(=O)C3CCC(C)CC3C2=O)cc1 (stereo not given)	none (no result: F508del corr)
Cc1cccc(COc2ccc(/C=C3/C(=O)N(C)C(=S)N3C)cc2)c1	PGC1a acetyl inh 71 (no result: CAL PDZ FP-1)
CC1CCCCN1S(=O)(=O)c1ccc(C(=O)Nc2nnc(C3CC3)o2)cc1 (stereo not given)	ARNT TACC3 PPI 46 (no result: PGC1a acetyl inh)
COc1ccc(S(=O)(=O)N(C)C[C@@H]2Oc3c(NC(=O)c4cnccn4)cccc3C(=O)N([C@H](C)CO)C[C@H]2C)cc1	none (no result: CAL PDZ FP-1, CAL PDZ FP-2)
Oc1ccc(Cl)cc1/C=C/c1ccc2cccc(O)c2n1	miR-122 sensor 140 (no result: ARNT TACC3 PPI)
CCc1noc(C)c1C(=O)N(CCOC)c1c(N)n(CC(C)C)c(=O)[nH]c1=O	CAL PDZ FP-1 38
COc1ccc(NS(=O)(=O)c2cccc(C(=O)O)c2)cc1S(=O)(=O)N1CCOCC1	none (no result: CAL PDZ FP-1)
COc1ccc(S(=O)(=O)NCCc2c(C)nn(C)c2Oc2ccccc2)cc1	miR-122 sensor 238 (no result: F508del corr)
O=S(=O)(Nc1cccc(-c2ccc(N3CCOCC3)nn2)c1)c1cc(Cl)ccc1Cl	none (no result: PGC1a acetyl inh, miR-122 sensor)
CC(C)C#Cc1cnc2c(c1)C(=O)N([C@@H](C)CO)C[C@H](C)[C@@H](CN(C)Cc1ccccc1)O2	none (no result: CAL PDZ FP-1, CAL PDZ FP-2)
C[C@H]1CN([C@@H](C)CO)C(=O)c2cc(NC(=O)CCN3CCOCC3)ccc2O[C@H]1CN(C)C(=O)Nc1ccccc1	none (no result: CAL PDZ FP-1, CAL PDZ FP-2)
COc1ccc(CCN2CN(S(=O)(=O)c3ccc(C)cc3)c3nc4ccccc4nc32)cc1OC	none (no result: F508del corr, PGC1a acetyl inh, miR-122 sensor)
CC(=O)NC(=S)Nc1ccc(N2CCOCC2)c(S(=O)(=O)Nc2cc(Cl)ccc2Cl)c1	CAL PDZ FP-1 64 (no result: miR-122 sensor)
Cn1c(=O)[nH]c(=O)c2c1nc(CN1CCN(c3cccc(Cl)c3)CC1)n2CCCc1ccccc1	none (no result: CAL PDZ FP-1)
CCCCn1cnc2c(SCCc3ccccc3)nc(N)nc21	none
CN(C)c1c([N+](=O)[O-])cc(N2C(=O)C=CC2=O)cc1[N+](=O)[O-]	CAL PDZ FP-1 37 (no result: F508del corr)
O=C(CSc1nnc(Cn2c(=O)sc3ccccc32)n1-c1ccccc1)NCc1ccco1	F508del corr 10 (no result: ARNT TACC3 PPI)
Cc1ccc2c(c1)C(=C(C#N)C#N)CCN2	CAL PDZ FP-1 39 (no result: PGC1a acetyl inh, miR-122 sensor)
O=C(/C=C/c1cccs1)N1CCC2(CC1)Oc1ccc(Cl)cc1C(=O)C21CC(c2ccccc2)=NO1 (stereo not given)	ARNT TACC3 PPI 23.6 (no result: PGC1a acetyl inh)
COc1ccc(/C=N/NC(=O)c2cccc(O)c2)cc1Cn1nc(C)c([N+](=O)[O-])c1C	CAL PDZ FP-1 53.3 (no result: PGC1a acetyl inh, miR-122 sensor)
CCCC(=O)Nc1cc(S(=O)(=O)N2CCOCC2)ccc1N1CCCCC1	none (no result: ARNT TACC3 PPI, CAL PDZ FP-1)
O=C(NCCCN1CCOCC1)c1ccc(CS(=O)(=O)Cc2ccccc2Cl)o1	ARNT TACC3 PPI active (no result: F508del corr)
COc1cc(-c2nnc(-c3cc(OC)c(OC)c(OC)c3)o2)cc(OC)c1OC	CAL PDZ FP-1 44 (no result: F508del corr)
Cc1ccc2nsnc2c1NC(=O)COc1ccccc1	none
COCc1nnc(NC(=O)c2ccc(S(=O)(=O)N3CCCc4ccccc43)cc2)o1	none (no result: F508del corr, ARNT TACC3 PPI, PGC1a acetyl inh, miR-122 sensor)
Cc1ccc(S(=O)(=O)Nc2ccccc2C(=O)N2CCN(C)CC2)cc1	CAL PDZ FP-1 44
CNC(=O)N(O)C1N(C)C(=O)N(CC(=O)OC)C1(C)C (stereo not given)	none (no result: F508del corr)
